Assay results as given in ChEMBL document CHEMBL4477187, “Macrolides from a Marine-Derived Fungus, Penicillium meleagrinum var. viridiflavum, Showing Synergistic Effects with Fluconazole against Azole-Resistant Candida albicans” (2016).
In brackets after ≈: the same amount, converted by molar mass.

Experiments:
Format in all cases: functional
Candida albicans [1] = experiment: Antifungal activity against fluconazole/itraconazole/voriconazole-resistant Candida albicans clinical isolate J2-36 incubated for 48 hrs by microdilution assay; settings: isolate J2-36, 48 h
Outline: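 Clinical isolate grown 48 h at 37 °C with test compound alone, tested up to […] μg/mL. MIC read as lowest concentration giving ≥90% growth reduction versus drug-free control.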

Candida albicans [2] = experiment: Antifungal activity against fluconazole/itraconazole/voriconazole-resistant Candida albicans clinical isolate J2-36 assessed as fractional inhibitory concentration in presence of fluconazole incubated for 48 hrs by checkerboard microdilution assay
Outline: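 FICA per test compound = MIC in combination with fluconazole / MIC alone. Clinical isolate incubated 48 h at 37 °C. Each MIC = lowest concentration giving ≥90% growth reduction versus drug-free control.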

Candida albicans [3] = experiment: Antifungal activity against fluconazole/itraconazole/voriconazole-resistant Candida albicans clinical isolate J2-36 incubated for 48 hrs in presence of fluconazole by checkerboard microdilution assay; settings: isolate J2-36, 48 h
Outline: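 Test compound combined with fluconazole against the clinical isolate, 48 h at 37 °C. Combination MIC taken as lowest concentration giving ≥90% growth reduction versus drug-free control.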

| SMILES | MIC (Candida albicans [1]) | Ratio (Candida albicans [2]) | MIC (Candida albicans [3]) |
| --- | --- | --- | --- |
| OC(Cn1cncn1)(Cn1cncn1)c1ccc(F)cc1F [FLUCONAZOLE] | > 64 mg/L | – | – |
| C[C@@H]1CCCCC(=O)N(C)[C@@H](Cc2ccc(OCCO)cc2)C(=O)O[C@H](C[C@H](C)O)CC1 | 8 mg/L (≈ 17.8 µM) | 0.0039 | 0.031 mg/L |
| CCC[C@@H]1CC[C@H](C)CCCCC(=O)N(C)[C@@H](Cc2ccc(OCCO)cc2)C(=O)O1 | 16 mg/L (≈ 36.9 µM) | 0.0078 | 0.125 mg/L |
| CCC[C@H](O)C[C@@H]1CC[C@H](C)CCCCC(=O)N(C)[C@@H](Cc2ccc(OCC(O)C(C)(C)O)cc2)C(=O)O1 (some centres not stated) | > 32 mg/L | <0.016 | 0.5 mg/L |
| CCCCCCC[C@@H]1CC[C@H](C)CCCCC(=O)N(C)[C@@H](Cc2ccc(OCCO)cc2)C(=O)O1 | > 32 mg/L | <0.016 | 0.5 mg/L |
| CCCCC[C@@H]1CC[C@H](C)CCCCC(=O)N(C)[C@@H](Cc2ccc(OCC=C(C)C)cc2)C(=O)O1 | > 32 mg/L | <0.031 | 1 mg/L |
| CCC[C@H](O)C[C@@H]1CC[C@H](C)CCCCC(=O)N(C)[C@@H](Cc2ccc(OCCO)cc2)C(=O)O1 | 1 mg/L (≈ 2.09 µM) | 0.0078 | 0.0078 mg/L |
| CCCCC[C@@H]1CC[C@H](C)CCCCC(=O)N(C)[C@@H](Cc2ccc(OCCO)cc2)C(=O)O1 | 2 mg/L (≈ 4.33 µM) | 0.00078 | 0.0016 mg/L |
